Laboratory results taken from ChEMBL document CHEMBL4834419 (J Med Chem, 2021).
Active and inactive are the calls of the source. The rule behind the calls is not given here.

Assays:
[1] = biological target: T1, Retinoic acid receptor RXR-beta (Homo sapiens, UniProt P28702); assay: Agonist activity at human RXRbeta transfected in human HEK293T cells co-expressing pFR/pRL-Luc incubated for 14 to 16 hrs by hybrid reporter gene assay; assay type: cell-based
T1 sequence (P28702 whole entry): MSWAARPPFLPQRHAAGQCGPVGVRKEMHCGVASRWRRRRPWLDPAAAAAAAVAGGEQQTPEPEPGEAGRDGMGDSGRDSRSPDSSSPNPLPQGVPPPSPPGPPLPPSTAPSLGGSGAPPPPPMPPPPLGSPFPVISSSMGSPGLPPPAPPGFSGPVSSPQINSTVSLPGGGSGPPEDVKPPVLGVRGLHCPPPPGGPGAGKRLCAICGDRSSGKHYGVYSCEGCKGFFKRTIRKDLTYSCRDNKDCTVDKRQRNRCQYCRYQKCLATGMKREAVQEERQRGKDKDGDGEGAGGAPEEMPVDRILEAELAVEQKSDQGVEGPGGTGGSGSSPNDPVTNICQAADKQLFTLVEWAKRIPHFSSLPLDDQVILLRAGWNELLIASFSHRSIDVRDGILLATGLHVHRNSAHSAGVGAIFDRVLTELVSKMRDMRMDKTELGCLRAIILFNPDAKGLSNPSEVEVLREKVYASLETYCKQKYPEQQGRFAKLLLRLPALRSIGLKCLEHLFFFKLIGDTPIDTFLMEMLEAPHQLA

[2] = biological target: T2, Retinoic acid receptor RXR-gamma (Homo sapiens, UniProt P48443); assay: Agonist activity at human RXRgamma transfected in human HEK293T cells co-expressing pFR/pRL-Luc incubated for 14 to 16 hrs by hybrid reporter gene assay; assay type: cell-based
T2 sequence (P48443 whole entry): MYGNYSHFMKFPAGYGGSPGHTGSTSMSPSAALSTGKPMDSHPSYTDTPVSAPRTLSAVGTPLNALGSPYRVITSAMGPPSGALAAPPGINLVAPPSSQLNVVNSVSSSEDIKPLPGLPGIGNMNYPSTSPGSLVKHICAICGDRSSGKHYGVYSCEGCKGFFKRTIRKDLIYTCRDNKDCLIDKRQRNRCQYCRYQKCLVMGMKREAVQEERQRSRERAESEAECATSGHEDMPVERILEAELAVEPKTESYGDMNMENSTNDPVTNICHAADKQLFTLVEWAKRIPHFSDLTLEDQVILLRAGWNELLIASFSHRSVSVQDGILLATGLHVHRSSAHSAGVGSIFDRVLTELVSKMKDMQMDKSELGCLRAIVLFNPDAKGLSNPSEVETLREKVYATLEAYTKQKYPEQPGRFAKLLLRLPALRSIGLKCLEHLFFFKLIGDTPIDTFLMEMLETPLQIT

[3] = biological target: T3, Retinoic acid receptor RXR-alpha (Homo sapiens, UniProt P19793); assay: Agonist activity at human RXRalpha transfected in human HEK293T cells co-expressing pFR/pRL-Luc incubated for 14 to 16 hrs by hybrid reporter gene assay; assay type: cell-based
T3 sequence (P19793 whole entry): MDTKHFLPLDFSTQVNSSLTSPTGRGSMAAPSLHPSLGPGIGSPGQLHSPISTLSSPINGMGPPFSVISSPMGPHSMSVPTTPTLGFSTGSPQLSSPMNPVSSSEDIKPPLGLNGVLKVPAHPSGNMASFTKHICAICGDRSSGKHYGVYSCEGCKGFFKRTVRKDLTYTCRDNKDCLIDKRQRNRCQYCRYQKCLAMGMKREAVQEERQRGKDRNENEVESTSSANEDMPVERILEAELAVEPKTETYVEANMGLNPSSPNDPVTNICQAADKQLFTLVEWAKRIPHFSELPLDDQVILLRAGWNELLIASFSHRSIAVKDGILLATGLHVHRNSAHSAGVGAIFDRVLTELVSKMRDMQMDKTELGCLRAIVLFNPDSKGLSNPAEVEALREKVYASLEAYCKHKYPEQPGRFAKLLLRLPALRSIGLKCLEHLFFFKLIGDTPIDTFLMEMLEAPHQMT

[4] = biological target: T4, Retinoic acid receptor RXR-alpha (Homo sapiens) (UniProt P19793); assay: Agonist activity at human RXRalpha transfected in human HEK293T cells co-expressing pFR/pRL-Luc at 30 uM incubated for 14 to 16 hrs by hybrid reporter gene assay; assay type: cell-based; details: time 14-16 hrs
T4 sequence (whole entry): T3 sequence (P19793 whole entry)
Outline: (§1)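 Gal4 hybrid reporter assay in HEK293T cells, seeded 24 h before transfection (Lipofectamine LTX, Opti-MEM) with pFR-Luc, pRL-SV40 and pFA-CMV plasmid carrying the hinge region and LBD of the human receptor. After 5 h, compound added in 0.1% DMSO, with 0.1% DMSO alone as untreated control. Dual-Glo luciferase read after 14−16 h; firefly/renilla normalized; duplicates, ≥2 independent experiments.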

[5] = biological target: T5, Retinoic acid receptor RXR-beta (Homo sapiens) (UniProt P28702); assay: Agonist activity at human RXRbeta transfected in human HEK293T cells co-expressing pFR/pRL-Luc at 30 uM incubated for 14 to 16 hrs by hybrid reporter gene assay; assay type: cell-based; details: time 14-16 hrs; outline: as §1
T5 sequence (whole entry): T1 sequence (P28702 whole entry)

[6] = biological target: T6, Retinoic acid receptor RXR-gamma (Homo sapiens) (UniProt P48443); assay: Agonist activity at human RXRgamma transfected in human HEK293T cells co-expressing pFR/pRL-Luc at 30 uM incubated for 14 to 16 hrs by hybrid reporter gene assay; assay type: cell-based; details: time 14-16 hrs; outline: as §1
T6 sequence (whole entry): T2 sequence (P48443 whole entry)

[7] = biological target: T6, Retinoic acid receptor RXR-gamma (Homo sapiens); assay: Agonist activity at human RXRgamma transfected in human HEK293T cells co-expressing pFR/pRL-Luc at 50 uM incubated for 14 to 16 hrs by hybrid reporter gene assay; assay type: cell-based; details: time 14-16 hrs; outline: as §1
[8] = Metabolic stability in Sprague-Dawley rat liver microsomes assessed as compound degradation at 10 uM incubated for 60 min by HPLC analysis; assay type: ADME; details: 1 h
Outline: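 Compound at 10 μM final in 0.1 M phosphate, pH 7.4, was preincubated 5 min at 37 °C with an NADPH-regenerating system. Sprague-Dawley rat liver microsomes were then added. Reactions were stopped with ice-cold methanol at 0, 15, 30 and 60 min and remaining compound quantified by HPLC against an external calibration. Controls: no NADPH, heat-inactivated microsomes. Three independent experiments.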

Row | EC50 [1] | EC50 [2] | EC50 [3] | Compound | other results
1 | 500 nM | 1300 nM | 480 nM | O=C(O)CCCc1nc(-c2ccccc2)c(-c2cc(Cl)cc(Cl)c2)o1 | –
2 | – | > 30000 nM | 16900 nM | Cc1ccccc1-c1oc(CCC(=O)O)nc1-c1ccccc1 | –
3 | 1600 nM | > 10000 nM | 1000 nM | Cc1ccc(-c2oc(CCC(=O)O)nc2-c2ccccc2)cc1 | –
4 | 600 nM | – | – | O=C(O)CCc1nc(-c2ccccc2)c(-c2cccc(Cl)c2)o1 | –
5 | 290 nM | 400 nM | 180 nM | O=C(O)CCc1nc(-c2ccc(Cl)cc2)c(-c2cc(Cl)cc(Cl)c2)o1 | –
6 | – | – | – | NC(=O)CCc1nc(-c2ccccc2)c(-c2ccccc2)o1 | Activity [4]: inactive; Activity [5]: inactive; Activity [6]: inactive
7 | 2000 nM | 3500 nM | 3100 nM | O=C(O)CCc1cc(-c2cc(Cl)cc(Cl)c2)n(-c2cccc(Cl)c2)n1 | –
8 | 470 nM | 1640 nM | 430 nM | O=C(O)CCc1cc(-c2cc(Cl)cc(Cl)c2)n(-c2ccc(F)cc2)n1 | –
9 | 48000 nM | – | 36000 nM | O=C(O)CCc1nc(-c2ccccc2Cl)c(-c2ccccc2)o1 | Activity [7]: inactive
10 | 1400 nM | 3000 nM | 2500 nM | Cc1ccc(-n2nc(CCC(=O)O)cc2-c2cc(Cl)cc(Cl)c2)cc1 | –
11 | 2400 nM | 1400 nM | 1300 nM | O=C(O)CCc1nc(-c2ccc(Cl)cc2)c(-c2ccccc2)o1 | –
12 | – | 1600 nM | – | O=C(O)CCc1cc(-c2cc(Cl)cc(Cl)c2)n(-c2ccccc2)n1 | –
13 | 50 nM | – | – | O=C(O)CCc1nc(-c2ccccc2)c(-c2cc(F)cc(F)c2)o1 | –
14 | 14400 nM | > 100000 nM | – | Cc1ccc(-c2nc(CCC(=O)O)oc2-c2ccccc2)cc1 | –
15 | 1800 nM | > 10000 nM | 1400 nM | COc1cccc(-c2oc(CCC(=O)O)nc2-c2ccccc2)c1 | –
16 | 1100 nM | 3000 nM | 1300 nM | O=C(O)CCCc1cc(-c2cc(Cl)cc(Cl)c2)n(-c2ccc(Cl)cc2)n1 | –
17 | 13500 nM | 43000 nM | 7900 nM | O=C(O)CCCc1nc(-c2ccccc2)c(-c2ccccc2)o1 | –
18 | – | – | – | O=C(O)CCc1nc(-c2ccccc2)co1 | Activity [4]: inactive; Activity [5]: inactive; Activity [6]: inactive
19 | 12400 nM | – | 8400 nM | O=C(O)CCCCc1nc(-c2ccccc2)c(-c2ccccc2)o1 | Activity [7]: inactive
20 | > 30000 nM | > 30000 nM | > 30000 nM | Cn1ccc(-n2nc(CCC(=O)O)cc2-c2cc(Cl)cc(Cl)c2)n1 | –
21 | 2000 nM | 6000 nM | 7700 nM | N#Cc1ccc(-n2nc(CCC(=O)O)cc2-c2cc(Cl)cc(Cl)c2)cc1 | –
22 | 1400 nM | 4000 nM | 1600 nM | COc1ccc(-n2nc(CCC(=O)O)cc2-c2cc(Cl)cc(Cl)c2)cc1 | –

Row | EC50 [1] | EC50 [2] | EC50 [3] | Compound | other results
23 | – | 19000 nM | – | O=C(O)CCc1nc(-c2ccccc2)c(-c2ccc(Cl)cc2)o1 | –
24 | – | – | – | O=C(O)CCc1ncc(-c2ccccc2)o1 | Activity [4]: inactive; Activity [5]: inactive; Activity [6]: inactive
25 | 900 nM | 3500 nM | 500 nM | Cc1cccc(-c2oc(CCC(=O)O)nc2-c2ccccc2)c1 | –
26 | – | – | – | O=C(O)Cc1nc(-c2ccccc2)c(-c2ccccc2)o1 | Activity [4]: inactive; Activity [5]: inactive; Activity [6]: inactive
27 | 50 nM | 200 nM | 60 nM | O=C(O)CCc1nc(-c2ccccc2)c(-c2cc(Cl)cc(Cl)c2)o1 | Stabilty [8]: Stable
28 | 39000 nM | 25000 nM | 6500 nM | Cc1ccccc1-c1nc(CCC(=O)O)oc1-c1ccccc1 | –
29 | 870 nM | 1500 nM | 510 nM | O=C(O)CCc1nc(-c2ccccc2)c(-c2ccc(Cl)c(Cl)c2)o1 | –
30 | 130 nM | 500 nM | – | CC(C)(C)c1cc(-c2oc(CCC(=O)O)nc2-c2ccccc2)cc(C(C)(C)C)c1 | –
31 | 4800 nM | – | – | Cc1cccc(-c2nc(CCC(=O)O)oc2-c2ccccc2)c1 | –
32 | 1300 nM | 4500 nM | 620 nM | O=C(O)CCc1nc(-c2ccc(Cl)c(Cl)c2)c(-c2ccccc2)o1 | –
33 | > 50000 nM | > 50000 nM | > 50000 nM | O=C(O)c1nc(-c2ccccc2)c(-c2ccccc2)o1 | –
34 | 3400 nM | 2800 nM | – | O=C(O)CCc1nc(-c2cc(Cl)cc(Cl)c2)c(-c2ccccc2)o1 | –
35 | 1400 nM | > 20000 nM | 5800 nM | O=C(O)CCc1nc(-c2ccccc2)c(-c2cc(Cl)ccc2Cl)o1 | –
36 | 19100 nM | – | 17000 nM | O=C(O)CCc1nc(-c2ccccc2)c(-c2ccccc2Cl)o1 | Activity [7]: inactive
37 | 1500 nM | – | 1030 nM | O=C(O)CCc1nc(-c2cc(Cl)cc(Cl)c2)c(-c2cc(Cl)cc(Cl)c2)o1 | –
38 | 900 nM | – | 300 nM | Cc1cc(C)cc(-c2oc(CCC(=O)O)nc2-c2ccccc2)c1 | –
39 | 80 nM | 300 nM | 70 nM | O=C(O)CCc1nc(-c2ccccc2)c(-c2cccc(C(F)(F)F)c2)o1 | –
40 | 270 nM | 460 nM | – | O=C(O)CCc1cc(-c2cc(C(F)(F)F)cc(C(F)(F)F)c2)n(-c2ccc(Cl)cc2)n1 | –
41 | 2900 nM | 6700 nM | 1900 nM | O=C(O)CCc1nc(-c2cccc(Cl)c2)c(-c2ccccc2)o1 | –
42 | 25000 nM | 40100 nM | – | O=C(O)CCc1nc(-c2ccccc2)c(-c2ccccc2)o1 [OXAPROZIN] | –
43 | – | 3200 nM | 1200 nM | O=C(O)CCc1nc(-c2ccccc2)c(-c2cccc(Cl)c2Cl)o1 | –
